Most compounds without a hit are left out; they make up all but 3.5% or so of the library.
MrgX1 antag: antagonists of human MrgX1 receptor, primary screen, HEK293 cells, Fluo-4 calcium flux; 1.3% of 310,000 active; BAM8-22 antagonism; active compounds read low; B-score at 10 µM;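 active means calcium-response B-score plate-corrected more than 3 library SD below zero, starting fluorescence within 5 deviations, no agonist response on first addition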;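 further: peak minus trough fluorescence over baseline after final BAM8-22 challenge near maximal dose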
Target sequence (Q96LB2 whole entry, looked up): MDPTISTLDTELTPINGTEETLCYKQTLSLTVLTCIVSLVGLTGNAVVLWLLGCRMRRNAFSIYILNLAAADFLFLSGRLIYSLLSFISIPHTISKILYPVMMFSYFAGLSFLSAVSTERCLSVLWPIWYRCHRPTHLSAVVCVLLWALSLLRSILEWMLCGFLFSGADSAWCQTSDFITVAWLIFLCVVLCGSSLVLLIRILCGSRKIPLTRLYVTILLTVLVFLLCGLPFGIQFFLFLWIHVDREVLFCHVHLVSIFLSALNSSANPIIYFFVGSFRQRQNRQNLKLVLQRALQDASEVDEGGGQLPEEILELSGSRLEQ
RGS4 inh: RGS4 inhibitors, primary screen, cell-based, HEK293 M3R inducible RGS4, calcium flux | Regulator of G-protein signaling 4 (Homo sapiens), P49798 | Fluo-4 calcium flux; active compounds read high; triggered by carbachol at its EC20 | B-score at 10 µM | 0.45% of 310,000 active;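 active means B-score, a plate-corrected calcium signal, over three deviations above library mean, with baseline fluorescence within five deviations of library mean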;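 further: RGS4 expression induced by doxycycline in cells with stable M3 receptor; B-score is computed from the integrated fluorescence ratio over baseline after carbachol; higher B-score means a larger calcium signal and so more RGS4 inhibition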
Target sequence (P49798 whole entry, looked up): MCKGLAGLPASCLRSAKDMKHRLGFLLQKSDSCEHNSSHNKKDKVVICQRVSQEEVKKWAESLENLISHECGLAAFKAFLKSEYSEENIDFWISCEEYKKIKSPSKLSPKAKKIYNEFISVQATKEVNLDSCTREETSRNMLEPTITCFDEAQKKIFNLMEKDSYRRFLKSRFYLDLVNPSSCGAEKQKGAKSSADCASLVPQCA
MrgX1 PAM: positive allosteric modulators of MrgX1, primary screen, HEK293 cells, Fluo-4 calcium flux; Mas-related G-protein coupled receptor member X1 (Homo sapiens), Q96LB2; FDSS; active compounds read high; B-score at 10 µM; 0.63% of 310,000 active;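 active means plate-corrected calcium response at least 3 library SD above typical, normal starting fluorescence, not activating the receptor alone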;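 further: compound read alongside a low EC10 to EC30 dose of BAM8-22 agonist; peak minus trough fluorescence over baseline measured at the second addition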
RGS4 pot: RGS4 potentiators or activators, primary screen, cell-based, HEK293 M3R inducible RGS4, calcium flux; AID 463111, 2010; 0.92% of 310,000 active; carbachol calcium flux Fluo4; active compounds read low; B-score at 10 µM;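 active means B-score of the integrated calcium signal more than 4 SD below the library mean, with starting fluorescence not abnormally high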;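 further: negative B-score means reduced calcium response which marks RGS4 activation or potentiation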
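System – HEK293 FlpIn-TREx cells, stable M3R, doxycycline-inducible RGS4 · Reagent – ECmax carbachol challenge · Times – compound preincubation 20 min at room temperature before agonist · Technique – Fluo4 fluorescence kinetic imaging of calcium · Measure – B score of integrated Fluo4 ratio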
MrgX1 agonist: agonists of human MrgX1 receptor, primary screen, HEK293 cells, Fluo-4 calcium flux; AID 588627, 2011; Mas-related G-protein coupled receptor member X1 (Homo sapiens), Q96LB2; Fluo-4 calcium fluorescence, agonist mode; active compounds read high; B-score at 10 µM; 0.44% of 310,000 active;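 active means calcium response B-score plate-corrected fluorescence ratio at least 3 library SD, with starting fluorescence B-score inside 5 SD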
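System – MrgX1-expressing HEK293 cells · Incubation – cells plated overnight, dye loaded 0.5 h 37 °C, 0.5 h room temperature · Technique – kinetic Fluo-4 NW fluorescence of intracellular calcium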
RGS4 block valid: enhanced carbachol calcium response, M3R/RGS4 cells, RGS4 inhibitor project, cell-based, validation screen, HEK293 M3R/RGS4, calcium flux. shares compounds with RGS4 inh. carbachol calcium Fluo-4 fluorescence; carbachol added at its EC20; 0 = buffer wells, 100 = carbachol control. calcium response, % at 10 µM. 65% of 1,700 active. AID 492999, 2010;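 active means duplicate-averaged calcium response above the buffer-only control mean plus 5 SD of those controls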;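 further: integrated fluorescence ratio F max minus min over baseline F0; higher response in RGS4-induced cells means RGS4 inhibition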
RGS4 uninduced: carbachol calcium response in non-induced M3R cells, confirmation, counter-screen for RGS4 inhibitor project, cell-based, HEK293 M3R; shares compounds with RGS4 inh; carbachol calcium Fluo-4; submaximal (EC20) carbachol stimulus; buffer wells 0%, carbachol control wells 100%; activity (percent), % at 10 µM; 20% of 1,900 active; AID 493000, 2010; call rule not given here;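 further: RGS4 induction absent so cells express M3R without RGS4; higher means more calcium signal and flags a non-specific hit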
M3R basal Ca ctr: second RGS4 inhibitor counter-screen in uninduced cells lacking carbachol. HEK293 M3R/RGS4 non-induced, Fluo-4 calcium, no carbachol; normalised: buffer wells 0%, carbachol wells 100%. shares compounds with RGS4 inh. AID 493001. 22% of 1,900 active. calcium response (agonist-mode artifact), % at 10 µM;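 active means duplicate-averaged calcium rise in uninduced cells above buffer wells' mean plus 5 SD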
Numbers without * were called inactive; i = inactive; x = no result shown.

SMILES	MrgX1 antag	RGS4 inh	MrgX1 PAM	RGS4 pot	MrgX1 agonist	RGS4 block valid	RGS4 uninduced	M3R basal Ca ctr
CCOCCCNCc1cn(-c2ccc(F)cc2F)nc1-c1ccccc1C	i	i	i	i	i	x	x	x
CCOC(=O)Cc1csc(NC(=O)c2sc3nc4ccc(CC)cc4cc3c2N)n1	i	i	i	i	i	x	x	x
CC(Nc1c([N+](=O)[O-])c(=O)oc2ccccc12)c1ccccc1 (centres undefined)	i	i	i	i	i	x	x	x
C=CCn1c(SCC(=O)Nc2sccc2C(N)=O)nc2sc(CC)cc2c1=O	i	i	i	i	i	x	x	x
CCOc1ccc(NC(=O)COC(=O)Cc2ccc(S(=O)(=O)N3CCOCC3)s2)cc1	i	i	i	i	i	x	x	x
COc1ccccc1CN=Cc1[nH]c2ccc(Br)c(Cl)c2c1O	i	i	i	i	i	x	x	x
CCCc1cc(=O)n2nc(N3CCC(C(=O)N4CCN(c5ccc(OC)cc5)CC4)CC3)sc2n1	i	i	i	i	i	x	x	x
O=C(N/N=C/c1c[nH]c2ccccc12)C1CC1c1ccccc1 (centres undefined)	i	5.6*	i	i	i	9.5%*	36%*	11%*
CCC(C)(C)n1nnnc1C(c1ccccc1)N1CCN(Cc2ccccc2)CC1 (centres undefined)	i	i	i	i	i	x	x	x
COc1cc(/C=C2/S/C(=N/S(=O)(=O)Cc3ccccc3)NC2=O)c([N+](=O)[O-])cc1OC	i	i	i	i	i	i	i	i
CCCC(=O)OCCNc1cc(Sc2nc3ccccc3[nH]2)c2nonc2c1[N+](=O)[O-]	i	i	i	i	i	x	i	14%*
COc1cccc(/C=C(/C(=O)OCC(=O)NC2CCCCCCC2)c2ccccc2)c1	i	5*	i	i	i	i	i	7.0%*
O=c1[nH][nH]c(-c2ccccc2O)c1C(C[N+](=O)[O-])c1ccccc1 (centres undefined)	i	i	i	i	i	i	i	i
Cc1cc(NC(=O)CSCC(=O)OC(C)C(=O)c2cc(C)c(C)cc2C)no1 (centres undefined)	i	i	i	i	i	x	x	x
Nc1nc(Nc2cccc(F)c2)nc(NCc2ccco2)c1[N+](=O)[O-]	i	i	i	i	i	i	i	i
O=C(NCc1ccc(Cl)cc1)C1CCN(S(=O)(=O)c2cc([N+](=O)[O-])ccc2Cl)CC1	i	i	i	i	i	x	x	x
COc1ccc(Nc2nc(-c3ccc(OC)cc3)cs2)cc1	i	i	i	i	i	i	i	i
CC(C)(C)c1cccc(/C=N/O)c1O	i	11*	i	i	i	24%*	44%*	i
Cc1ccc(NCC(=O)N/N=C/c2cc3ccccc3nc2Cl)cc1	i	8*	i	i	i	9.5%*	i	i
Cc1ccc(N(CC(=O)NCc2ccc3c(c2)OCO3)S(=O)(=O)c2c(C)noc2C)cc1	i	i	i	i	i	x	x	x
CCCc1cc(=O)[nH]c(SCC(=O)Nc2nc(-c3ccccc3)cs2)n1	i	i	i	i	i	x	x	x
O=C(O)c1ccccc1C(=O)Nc1ccccc1	i	i	i	i	i	x	x	x
CC(=O)c1cccc(NC(=O)C2CCCCC2)c1	i	i	i	i	i	x	x	x
CCn1c2ccccc2c2cc(/C=N/NC(=O)c3ccc(O)cc3)ccc21	-6.3*	i	i	i	i	x	i	i
COc1ccc(C2C(C#N)=C(N)Oc3cc(O)ccc32)cc1OC (centres undefined)	i	i	i	i	i	x	i	i
SMILES	MrgX1 antag	RGS4 inh	MrgX1 PAM	RGS4 pot	MrgX1 agonist	RGS4 block valid	RGS4 uninduced	M3R basal Ca ctr
CC(=O)Nc1ccc(NCC(=O)c2ccccc2)cc1	i	i	i	i	i	x	x	x
Cn1c(=O)[nH]c(=O)c2c1nc([N+](=O)[O-])n2Cc1ccccc1	i	12*	i	i	i	71%*	42%*	i
Cc1ccccc1C(=O)N=c1c(C#N)cc2c(=O)n3cccc(C)c3nc2n1Cc1ccco1	i	i	i	i	i	x	x	x
COc1cccc(NC(=O)COc2ccc(C)cc2)c1	i	x	i	x	i	x	x	x
CC(C)C[C@H](NC(=O)c1nc[nH]c1C(=O)NC1CCNCC1)C(=O)OCc1ccccc1	i	i	i	i	i	x	x	x
CCCN(CC(=O)Nc1ccccc1OC)C(=O)c1ccncc1	i	i	i	i	i	x	x	x
COC(=O)C(Cc1ccc(O)cc1)NC(=O)CCc1nc2ccccc2s1 (centres undefined)	i	i	i	i	i	x	x	x
O=C(O)CCc1ccc(-c2ccccc2)o1	i	5.1*	i	i	i	5.0%*	i	i
CN=c1sc(C(=O)Nc2cccc(Cl)c2)cc(=O)n1C	i	28*	i	i	i	14%*	i	23%*
COCCNC(=O)c1cc(C(=O)CC(C)C)c[nH]1	i	i	i	i	i	x	x	x
